Assay results reported in ChEMBL document CHEMBL1126008, “Decorporation of aged americium deposits by oral administration of lipophilic polyamino carboxylic acids” (1992).

Key:
Rattus norvegicus [1] = assay: Reduction in carcass 241Am after daily feeding of 200 uM of the compound/kg of body weight to rats for 10 days; assay type: functional
Summary of the method: (§1)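 Sprague-Dawley rats aged 60 days, nine per group. ²⁴¹Am in citrate buffer pH 3.5 given as a single jugular iv injection. From one week later, compound given at 50 μmol/rat (about 200 μmol/kg) in a daily 25 g chow ration for 10 days; untreated controls. Tissues counted for ²⁴¹Am at necropsy. Reduction = […]. p values given.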

Rattus norvegicus [2] = assay: Weight gain after daily feeding of 200 uM of the compound/kg of body weight to rats for 10 days; assay type: functional
Summary of the method: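 Sprague-Dawley rats aged 60 days, nine per group, given ²⁴¹Am iv (jugular, citrate pH 3.5) one week before feeding began. Compound given at 50 μmol/rat (about 200 μmol/kg) daily in 25 g chow for 10 days; untreated controls. Weight gain over the feeding period reported as mean ± deviation.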

Rattus norvegicus [3] = assay: Reduction in one kidney 241AM after daily feeding of 200 uM of the compound/kg of body weight to rats for 10 days; assay type: functional; summary of the method: as §1
Rattus norvegicus [4] = assay: Reduction in liver 241Am after daily feeding of 200 uM of the compound/kg of body weight to rats for 10 days; assay type: functional; summary of the method: as §1
Rattus norvegicus [5] = assay: Reduction in whole body 241Am after daily feeding of 200 uM of the compound/kg of body weight to rats for 10 days; assay type: functional; summary of the method: as §1
Rattus norvegicus [6] = assay: Reduction in both femora 241Am after daily feeding of 200 uM of the compound/kg of body weight to rats for 10 days; assay type: functional; summary of the method: as §1
Rattus norvegicus [7] = species: Rattus norvegicus; assay: Percent retention in rat lumen was measured in situ using intestinal tied-loop technique; assay type: functional, organism-based
Rattus norvegicus [8] = species: Rattus norvegicus; assay: Percent retention in rat carcass was measured in situ using intestinal tied-loop technique; assay type: functional, organism-based
Rattus norvegicus [9] = species: Rattus norvegicus; assay: Percent retention in rat gut section was measured in situ using intestinal tied-loop technique; assay type: functional, organism-based
Canis familiaris = assay: In vitro elimination of Pu (given as citrate) from in vivo tagged canine liver cytosol after administration of the compound; value expressed as following filtrate to residue activity; assay type: functional, Canis lupus familiaris
Summary of the method: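 Liver homogenate in 0.25 M sucrose from a dog injected with Pu-citrate 7 days before sacrifice. Spun 20 min at 40000g to give cytosol, which was dialyzed against 50 mM TRIS-HCl. Cytosol mixed 1:1 with 4 mM compound (stock) in 0.1 M TRIS-HCl, pH 7.5, 270–300 mOsm. Incubated 2 h at 40 °C, then pressure-filtered through a 10000 Da cutoff. Read-out: Pu filtrate/residue ratio; control had no compound.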

Rattus norvegicus [10] = species: Rattus norvegicus; assay: Percent retention in rat liver was measured in situ using intestinal tied-loop technique; assay type: functional, organism-based
Rattus norvegicus [11] = species: Rattus norvegicus; assay: Percent retention in rat visera was measured in situ using intestinal tied-loop technique; assay type: functional, organism-based

SMILES | Reduction (Rattus norvegicus [1]) | Weight (Rattus norvegicus [2]) | Reduction (Rattus norvegicus [3]) | Reduction (Rattus norvegicus [4]) | Reduction (Rattus norvegicus [5]) | Reduction (Rattus norvegicus [6]) | Retention (Rattus norvegicus [7]) | Retention (Rattus norvegicus [8]) | Retention (Rattus norvegicus [9]) | Activity (Canis familiaris) | Retention (Rattus norvegicus [10]) | Retention (Rattus norvegicus [11])
CCCCCCCCCCCCCCCCCCCCCCN(CCN(CCN(CCN(CC(=O)O)CC(=O)O)CC(=O)O)CC(=O)O)CC(=O)O | 37% | 70.2 g | 26% | 89% | 44% | 32% | – | – | – | – | – | –
CCCCCCCCCCCCN(CCN(CCN(CCN(CC(=O)O)CC(=O)O)CC(=O)O)CC(=O)O)CC(=O)O | 20% | 55.7 g | 23% | 71% | 29% | 17% | 73% | 20% | 73% | 0.26 | 3% | 4%
CCCCCCCCN(CCN(CCN(CCN(CC(=O)O)CC(=O)O)CC(=O)O)CC(=O)O)CC(=O)O | – | – | – | – | – | – | – | – | – | 0.16 | – | –
